According to ChEMBL document CHEMBL4689842, “EUbOPEN Chemogenomics Library wave 1” (2021):

Tested on: HEK-293T
Assay: Multiplex assay against HEK293T;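 on Population Tubulin-Different-Phenotype (%): share of the cells with healthy nuclei that show this phenotype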
Format: toxicity, cell-based
Settings: human
Outline: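 Phenotypes for tubulin, mitochondrial mass and membrane permeability are expressed as per cents of healthy-nucleus cells. Cells were stained live at seeding with Hoechst33342, BioTracker Green Microtubule Cytoskeleton Dye, MitoTracker Red and Annexin V Alexa Fluor 680, then imaged after compound addition on a CQ1 microscope at 37°C and 5% CO2. Machine-learning gating in CellPathfinder separated Hoechst high-intensity objects from normal cells, divided normal cells by nuclear state (healthy, pyknosed, fragmented) and divided pyknosed cells into mitotic or apoptotic.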

[1] = 12 h, 1 µM, compound concentration 1 uM, replicate 1
[2] = 12 h, 1 µM, compound concentration 1 uM, replicate 2
[3] = 12 h, 10 µM, compound concentration 10 uM, replicate 1
[4] = 12 h, 10 µM, compound concentration 10 uM, replicate 2
[5] = 24 h, 1 µM, compound concentration 1 uM, replicate 1
[6] = 24 h, 1 µM, compound concentration 1 uM, replicate 2
[7] = 24 h, 10 µM, compound concentration 10 uM, replicate 1
[8] = 24 h, 10 µM, compound concentration 10 uM, replicate 2
[9] = 48 h, 1 µM, compound concentration 1 uM, replicate 1
[10] = 48 h, 1 µM, compound concentration 1 uM, replicate 2
[11] = 48 h, 10 µM, compound concentration 10 uM, replicate 1
[12] = 48 h, 10 µM, compound concentration 10 uM, replicate 2

Q: Which results are given for `O=C(Cc1ccc(-c2ccc(OCCN3CCOCC3)cc2)cn1)NCc1ccccc1` [TIRBANIBULIN]?
A: Population Apoptotic (%) [1]: 34%; Population Fragmented Nuclei (%) [1]: 17%; Population Healthy Nuclei (%) [1]: 21%; Population Hoechst High Intensity Objects (%) [1]: 12%; Population Membrane Permeable-Phenotype (%) [1]: 0%; Population Mitochondria Different-Phenotype (%) [1]: 58%; Population Mitotic Cells (%) [1]: 65%; Population Normal (%) [1]: 87%; Population Pyknosed Nuclei (%) [1]: 61%; Population Tubulin-Different-Phenotype (%) [1]: 2%; Total Cell Count [1]: 193; Population Apoptotic (%) [2]: 16%; Population Fragmented Nuclei (%) [2]: 8%; Population Healthy Nuclei (%) [2]: 30%; Population Hoechst High Intensity Objects (%) [2]: 2%; Population Membrane Permeable-Phenotype (%) [2]: 10%; Population Mitochondria Different-Phenotype (%) [2]: 23%; Population Mitotic Cells (%) [2]: 83%; Population Normal (%) [2]: 97%; Population Pyknosed Nuclei (%) [2]: 60%; Population Tubulin-Different-Phenotype (%) [2]: 11%; Total Cell Count [2]: 231; Population Apoptotic (%) [3]: 52%; Population Fragmented Nuclei (%) [3]: 20%; Population Healthy Nuclei (%) [3]: 21%; Population Hoechst High Intensity Objects (%) [3]: 18%; Population Membrane Permeable-Phenotype (%) [3]: 0%; Population Mitochondria Different-Phenotype (%) [3]: 79%; Population Mitotic Cells (%) [3]: 47%; Population Normal (%) [3]: 81%; Population Pyknosed Nuclei (%) [3]: 58%; Population Tubulin-Different-Phenotype (%) [3]: 27%; Total Cell Count [3]: 169; Population Apoptotic (%) [4]: 17%; Population Fragmented Nuclei (%) [4]: 5%; Population Healthy Nuclei (%) [4]: 28%; Population Hoechst High Intensity Objects (%) [4]: 5%; Population Membrane Permeable-Phenotype (%) [4]: 2%; Population Mitochondria Different-Phenotype (%) [4]: 23%; Population Mitotic Cells (%) [4]: 82%; Population Normal (%) [4]: 95%; Population Pyknosed Nuclei (%) [4]: 66%; Population Tubulin-Different-Phenotype (%) [4]: 6%; Total Cell Count [4]: 160; Population Apoptotic (%) [5]: 39%; Population Fragmented Nuclei (%) [5]: 17%; Population Healthy Nuclei (%) [5]: 21%; Population Hoechst High Intensity Objects (%) [5]: 14%; Population Membrane Permeable-Phenotype (%) [5]: 2%; Population Mitochondria Different-Phenotype (%) [5]: 37%; Population Mitotic Cells (%) [5]: 60%; Population Normal (%) [5]: 85%; Population Pyknosed Nuclei (%) [5]: 61%; Population Tubulin-Different-Phenotype (%) [5]: 5%; Total Cell Count [5]: 194; Population Apoptotic (%) [6]: 27%; Population Fragmented Nuclei (%) [6]: 6%; Population Healthy Nuclei (%) [6]: 29%; Population Hoechst High Intensity Objects (%) [6]: 2%; Population Membrane Permeable-Phenotype (%) [6]: 6%; Population Mitochondria Different-Phenotype (%) [6]: 25%; Population Mitotic Cells (%) [6]: 72%; Population Normal (%) [6]: 97%; Population Pyknosed Nuclei (%) [6]: 63%; Population Tubulin-Different-Phenotype (%) [6]: 33%; Total Cell Count [6]: 207; Population Apoptotic (%) [7]: 54%; Population Fragmented Nuclei (%) [7]: 21%; Population Healthy Nuclei (%) [7]: 16%; Population Hoechst High Intensity Objects (%) [7]: 17%; Population Membrane Permeable-Phenotype (%) [7]: 0%; Population Mitochondria Different-Phenotype (%) [7]: 82%; Population Mitotic Cells (%) [7]: 45%; Population Normal (%) [7]: 82%; Population Pyknosed Nuclei (%) [7]: 62%; Population Tubulin-Different-Phenotype (%) [7]: 17%; Total Cell Count [7]: 168; Population Apoptotic (%) [8]: 22%; Population Fragmented Nuclei (%) [8]: 5%; Population Healthy Nuclei (%) [8]: 25%; Population Hoechst High Intensity Objects (%) [8]: 5%; Population Membrane Permeable-Phenotype (%) [8]: 7%; Population Mitochondria Different-Phenotype (%) [8]: 23%; Population Mitotic Cells (%) [8]: 77%; Population Normal (%) [8]: 94%; Population Pyknosed Nuclei (%) [8]: 68%; Population Tubulin-Different-Phenotype (%) [8]: 18%; Total Cell Count [8]: 160; Population Apoptotic (%) [9]: 56%; Population Fragmented Nuclei (%) [9]: 25%; Population Healthy Nuclei (%) [9]: 23%; Population Hoechst High Intensity Objects (%) [9]: 16%; Population Membrane Permeable-Phenotype (%) [9]: 5%; Population Mitochondria Different-Phenotype (%) [9]: 45%; Population Mitotic Cells (%) [9]: 43%; Population Normal (%) [9]: 83%; Population Pyknosed Nuclei (%) [9]: 50%; Population Tubulin-Different-Phenotype (%) [9]: 24%; Total Cell Count [9]: 187; Population Apoptotic (%) [10]: 40%; Population Fragmented Nuclei (%) [10]: 12%; Population Healthy Nuclei (%) [10]: 43%; Population Hoechst High Intensity Objects (%) [10]: 4%; Population Membrane Permeable-Phenotype (%) [10]: 12%; Population Mitochondria Different-Phenotype (%) [10]: 25%; Population Mitotic Cells (%) [10]: 60%; Population Normal (%) [10]: 95%; Population Pyknosed Nuclei (%) [10]: 44%; Population Tubulin-Different-Phenotype (%) [10]: 50%; Total Cell Count [10]: 213; Population Apoptotic (%) [11]: 56%; Population Fragmented Nuclei (%) [11]: 29%; Population Healthy Nuclei (%) [11]: 13%; Population Hoechst High Intensity Objects (%) [11]: 17%; Population Membrane Permeable-Phenotype (%) [11]: 0%; Population Mitochondria Different-Phenotype (%) [11]: 66%; Population Mitotic Cells (%) [11]: 44%; Population Normal (%) [11]: 82%; Population Pyknosed Nuclei (%) [11]: 56%; Population Tubulin-Different-Phenotype (%) [11]: 11%; Total Cell Count [11]: 160; Population Apoptotic (%) [12]: 36%; Population Fragmented Nuclei (%) [12]: 7%; Population Healthy Nuclei (%) [12]: 39%; Population Hoechst High Intensity Objects (%) [12]: 4%; Population Membrane Permeable-Phenotype (%) [12]: 9%; Population Mitochondria Different-Phenotype (%) [12]: 23%; Population Mitotic Cells (%) [12]: 63%; Population Normal (%) [12]: 95%; Population Pyknosed Nuclei (%) [12]: 52%; Population Tubulin-Different-Phenotype (%) [12]: 20%; Total Cell Count [12]: 145
